Source: ChEMBL document CHEMBL1649284 (Antimicrob Agents Chemother, 2009)
Numbered stars: 1 amine (or outer) side, 2 acyl side, 3 side chain; on linkers, the order of the positions; unused ones are H or OH. Bridge positions count the residues as written; N and C are the ends. Square brackets hold non-standard residues; d marks the D form. Peptide text beside a SMILES is read from it. * marks the point of attachment. pTerphenylCO(4''-OnC5H11) = CCCCCOc1ccc(-c2ccc(-c3ccc(C(=O)*)cc3)cc2)cc1; Orn(4R-OH,5R-OH) = O=C([C@H](C[C@@H](O)[C@@H](O)N[*:3])N[*:1])[*:2]; hTyr(3S-OH,4S-OH) = N[C@H](C(=O)O)[C@H](O)[C@@H](O)c1ccc(O)cc1; Pro(3S-OH,4S-Me) = C[C@H]1CN[C@H](C(=O)O)[C@H]1O; Hyp = O=C(O)[C@@H]1C[C@@H](O)CN1

Key:
[1] = Cmax in healthy human at 200 mg, iv on day 1 as 200 mins infusion followed by maintenance dose of 100 mg every 24 hrs on days 2 and 3 as 100 mins infusions; assay type: ADME, organism-based; set-up: dose 200 mg, route intravenous; details: in vivo
Procedure, shortened: (§1)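 Duplicate blood draws at 0 h, 100 min (end of infusion), and 2, 4, 8, 12, 24 h after the day-3 dose start. Plasma measured by HPLC-MS/MS (range 50.0–20,000 ng/ml). Noncompartmental analysis, per participant; AUC0-τ by linear-log trapezoidal rule, τ = 24 h.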

[2] = Tmax in healthy human at 200 mg, iv on day 1 as 200 mins infusion followed by maintenance dose of 100 mg every 24 hrs on days 2 and 3 as 100 mins infusions; assay type: ADME, organism-based; details: in vivo; procedure, shortened: as §1
Homo sapiens [3] = test: AUC (0 to t) in healthy human at 200 mg, iv on day 1 as 200 mins infusion followed by maintenance dose of 100 mg every 24 hrs on days 2 and 3 as 100 mins infusions; assay type: ADME, organism-based, Plasma; details: in vivo; procedure, shortened: as §1
[4] = Volume of distribution at steady state in healthy human at 200 mg, iv on day 1 as 200 mins infusion followed by maintenance dose of 100 mg every 24 hrs on days 2 and 3 as 100 mins infusions; assay type: ADME, organism-based; details: in vivo, read-out: Vdss; procedure, shortened: as §1
Homo sapiens [5] = test: Total body clearance in healthy human at 200 mg, iv on day 1 as 200 mins infusion followed by maintenance dose of 100 mg every 24 hrs on days 2 and 3 as 100 mins infusions; assay type: ADME, organism-based; details: in vivo; procedure, shortened: as §1
[6] = Elimination half life in healthy human at 200 mg, iv on day 1 as 200 mins infusion followed by maintenance dose of 100 mg every 24 hrs on days 2 and 3 as 100 mins infusions; assay type: ADME, organism-based; details: in vivo, read-out: beta t1/2 (converted)
[7] = Drug level healthy human plasma at 200 mg, iv on day 1 as 200 mins infusion followed by maintenance dose of 100 mg every 24 hrs on days 2 and 3 as 100 mins infusions after 4 hrs of last dose; assay type: ADME, organism-based; details: read-out: Drug uptake
[8] = Drug level healthy human plasma at 200 mg, iv on day 1 as 200 mins infusion followed by maintenance dose of 100 mg every 24 hrs on days 2 and 3 as 100 mins infusions after 8 hrs of last dose; assay type: ADME, organism-based; details: read-out: Drug uptake
[9] = Drug level healthy human plasma at 200 mg, iv on day 1 as 200 mins infusion followed by maintenance dose of 100 mg every 24 hrs on days 2 and 3 as 100 mins infusions after 12 hrs of last dose; assay type: ADME, organism-based; details: read-out: Drug uptake
[10] = Drug level healthy human plasma at 200 mg, iv on day 1 as 200 mins infusion followed by maintenance dose of 100 mg every 24 hrs on days 2 and 3 as 100 mins infusions after 24 hrs of last dose; assay type: ADME, organism-based; details: read-out: Drug uptake
[11] = Drug level healthy human epithelial lining fluid at 200 mg, iv on day 1 as 200 mins infusion followed by maintenance dose of 100 mg every 24 hrs on days 2 and 3 as 100 mins infusions after 4 hrs of last dose; assay type: ADME, organism-based; details: read-out: Drug uptake
Procedure, shortened: (§2)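 Single bronchoscopy with BAL in healthy adults (5 per time point) after the third co-dose, following 6 h fasting. Supernatant (400 × g, 4°C, 10 min) mixed 1:1 with methanol. Both drugs measured by HPLC-MS/MS with saline surrogate-matrix calibrators. ELF volume estimated by urea dilution, with urea in BAL and simultaneous serum measured colorimetrically. Total drug reported.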

[12] = Drug level healthy human epithelial lining fluid at 200 mg, iv on day 1 as 200 mins infusion followed by maintenance dose of 100 mg every 24 hrs on days 2 and 3 as 100 mins infusions after 8 hrs of last dose; assay type: ADME, organism-based; details: read-out: Drug uptake; procedure, shortened: as §2
[13] = Drug level healthy human epithelial lining fluid at 200 mg, iv on day 1 as 200 mins infusion followed by maintenance dose of 100 mg every 24 hrs on days 2 and 3 as 100 mins infusions after 12 hrs of last dose; assay type: ADME, organism-based; details: read-out: Drug uptake; procedure, shortened: as §2
[14] = Drug level healthy human epithelial lining fluid at 200 mg, iv on day 1 as 200 mins infusion followed by maintenance dose of 100 mg every 24 hrs on days 2 and 3 as 100 mins infusions after 24 hrs of last dose; assay type: ADME, organism-based; details: read-out: Drug uptake; procedure, shortened: as §2
[15] = Drug level healthy human alveolar macrophage at 200 mg, iv on day 1 as 200 mins infusion followed by maintenance dose of 100 mg every 24 hrs on days 2 and 3 as 100 mins infusions after 4 hrs of last dose; assay type: ADME, organism-based; details: alveolar macrophages, read-out: Drug uptake
Procedure, shortened: (§3)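 Single bronchoscopy with BAL in healthy adults (5 per time point) after the third co-dose, following 6 h fasting and lidocaine anaesthesia. BAL centrifuged at 400 × g, 4°C, 10 min. Cell pellet lysed in 0.9% NaCl/methanol (1:1). Both drugs measured by HPLC-MS/MS against saline surrogate-matrix standards. AM concentration calculated from manual cell counts and a mean AM volume of 2.42 μl/10^6 cells. Total drug reported.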

[16] = Drug level healthy human alveolar macrophage at 200 mg, iv on day 1 as 200 mins infusion followed by maintenance dose of 100 mg every 24 hrs on days 2 and 3 as 100 mins infusions after 8 hrs of last dose; assay type: ADME, organism-based; details: alveolar macrophages, read-out: Drug uptake; procedure, shortened: as §3
[17] = Drug level healthy human alveolar macrophage at 200 mg, iv on day 1 as 200 mins infusion followed by maintenance dose of 100 mg every 24 hrs on days 2 and 3 as 100 mins infusions after 12 hrs of last dose; assay type: ADME, organism-based; details: alveolar macrophages, read-out: Drug uptake; procedure, shortened: as §3
[18] = Drug level healthy human alveolar macrophage at 200 mg, iv on day 1 as 200 mins infusion followed by maintenance dose of 100 mg every 24 hrs on days 2 and 3 as 100 mins infusions after 24 hrs of last dose; assay type: ADME, organism-based; details: alveolar macrophages, read-out: Drug uptake; procedure, shortened: as §3
[19] = Cmax in healthy human at 6 mg/kg, iv for every 12 hrs on day 1 as 120 mins infusions followed by maintenance dose of 4 mg/kg every 12 hrs on day 2 and single 4 mg/kg dose on day 3 as 100 mins infusions; assay type: ADME, organism-based; set-up: dose 6 mg/kg, route intravenous; details: in vivo
Procedure, shortened: (§4)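 Dose by actual body weight, rounded to nearest mg. Duplicate plasma samples at 0 h, 100 min, and 2, 4, 8, 12, 24 h after the day-3 dose start. HPLC-MS/MS (range 10.0–5,000 ng/ml). Noncompartmental analysis per participant; AUC0-τ by linear-log trapezoidal rule, τ = 12 h.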

[20] = Tmax in healthy human at 6 mg/kg, iv for every 12 hrs on day 1 as 120 mins infusions followed by maintenance dose of 4 mg/kg every 12 hrs on day 2 and single 4 mg/kg dose on day 3 as 100 mins infusions; assay type: ADME, organism-based; details: in vivo; procedure, shortened: as §4
[21] = AUC (0 to t) in healthy human at 6 mg/kg, iv for every 12 hrs on day 1 as 120 mins infusions followed by maintenance dose of 4 mg/kg every 12 hrs on day 2 and single 4 mg/kg dose on day 3 as 100 mins infusions; assay type: ADME, organism-based; details: plasma; procedure, shortened: as §4
[22] = Volume of distribution at steady state in healthy human at 6 mg/kg, iv for every 12 hrs on day 1 as 120 mins infusions followed by maintenance dose of 4 mg/kg every 12 hrs on day 2 and single 4 mg/kg dose on day 3 as 100 mins infusions; assay type: ADME, organism-based; details: in vivo, read-out: Vdss; procedure, shortened: as §4
[23] = Elimination half life in healthy human at 6 mg/kg, iv for every 12 hrs on day 1 as 120 mins infusions followed by maintenance dose of 4 mg/kg every 12 hrs on day 2 and single 4 mg/kg dose on day 3 as 100 mins infusions; assay type: ADME, organism-based; details: in vivo, read-out: beta t1/2 (converted)
[24] = Drug level healthy human plasma at 6 mg/kg, iv for every 12 hrs on day 1 as 120 mins infusions followed by maintenance dose of 4 mg/kg every 12 hrs on day 2 and single 4 mg/kg dose on day 3 as 100 mins infusions after 4 hrs of last dose; assay type: ADME, organism-based; details: read-out: Drug uptake
[25] = Drug level healthy human plasma at 6 mg/kg, iv for every 12 hrs on day 1 as 120 mins infusions followed by maintenance dose of 4 mg/kg every 12 hrs on day 2 and single 4 mg/kg dose on day 3 as 100 mins infusions after 8 hrs of last dose; assay type: ADME, organism-based; details: read-out: Drug uptake
[26] = Drug level healthy human plasma at 6 mg/kg, iv for every 12 hrs on day 1 as 120 mins infusions followed by maintenance dose of 4 mg/kg every 12 hrs on day 2 and single 4 mg/kg dose on day 3 as 100 mins infusions after 12 hrs of last dose; assay type: ADME, organism-based; details: read-out: Drug uptake
[27] = Drug level in healthy human epithelial lining fluid at 6 mg/kg, iv for every 12 hrs on day 1 as 120 mins infusions followed by maintenance dose of 4 mg/kg every 12 hrs on day 2 and single 4 mg/kg dose on day 3 as 100 mins infusions after 4 hrs of last dose; assay type: ADME, organism-based; details: read-out: Drug uptake; procedure, shortened: as §2
[28] = Drug level in healthy human epithelial lining fluid at 6 mg/kg, iv for every 12 hrs on day 1 as 120 mins infusions followed by maintenance dose of 4 mg/kg every 12 hrs on day 2 and single 4 mg/kg dose on day 3 as 100 mins infusions after 8 hrs of last dose; assay type: ADME, organism-based; details: read-out: Drug uptake; procedure, shortened: as §2
[29] = Drug level in healthy human epithelial lining fluid at 6 mg/kg, iv for every 12 hrs on day 1 as 120 mins infusions followed by maintenance dose of 4 mg/kg every 12 hrs on day 2 and single 4 mg/kg dose on day 3 as 100 mins infusions after 12 hrs of last dose; assay type: ADME, organism-based; details: read-out: Drug uptake; procedure, shortened: as §2
[30] = Drug level in healthy human alveolar macrophage at 6 mg/kg, iv for every 12 hrs on day 1 as 120 mins infusions followed by maintenance dose of 4 mg/kg every 12 hrs on day 2 and single 4 mg/kg dose on day 3 as 100 mins infusions after 4 hrs of last dose; assay type: ADME, organism-based; details: alveolar macrophages, read-out: Drug uptake; procedure, shortened: as §3
[31] = Drug level in healthy human alveolar macrophage at 6 mg/kg, iv for every 12 hrs on day 1 as 120 mins infusions followed by maintenance dose of 4 mg/kg every 12 hrs on day 2 and single 4 mg/kg dose on day 3 as 100 mins infusions after 8 hrs of last dose; assay type: ADME, organism-based; details: alveolar macrophages, read-out: Drug uptake; procedure, shortened: as §3
[32] = Drug level in healthy human alveolar macrophage at 6 mg/kg, iv for every 12 hrs on day 1 as 120 mins infusions followed by maintenance dose of 4 mg/kg every 12 hrs on day 2 and single 4 mg/kg dose on day 3 as 100 mins infusions after 12 hrs of last dose; assay type: ADME, organism-based; details: alveolar macrophages, read-out: Drug uptake; procedure, shortened: as §3

CCCCCOc1ccc(-c2ccc(-c3ccc(C(=O)N[C@H]4C[C@@H](O)[C@@H](O)NC(=O)[C@@H]5[C@@H](O)[C@@H](C)CN5C(=O)[C@H]([C@@H](C)O)NC(=O)[C@H]([C@H](O)[C@@H](O)c5ccc(O)cc5)NC(=O)[C@@H]5C[C@@H](O)CN5C(=O)[C@H]([C@@H](C)O)NC4=O)cc3)cc2)cc1 [ANIDULAFUNGIN] ({pTerphenylCO(4''-OnC5H11)}-[Orn(4R-OH,5R-OH)]T[Hyp][hTyr(3S-OH,4S-OH)]T[Pro(3S-OH,4S-Me)]; lactam 1-C)
Cmax [1]: 6600 ng/mL | Tmax [2]: 1.9 h | AUC (Homo sapiens [3]): 101000 ng·h/mL | Vd [4]: 30.8 L | clearance (Homo sapiens [5]): 17.1 mL/min | half-life [6]: 20.8 h | concentration at 4 h [7]: 6000 ng/mL | concentration at 8 h [8]: 5100 ng/mL | concentration at 12 h [9]: 4400 ng/mL | concentration at 24 h [10]: 3000 ng/mL | concentration at 4 h [11]: 900 ng/mL | concentration at 8 h [12]: 800 ng/mL | concentration at 12 h [13]: 800 ng/mL | concentration at 24 h [14]: 1100 ng/mL | concentration at 4 h [15]: 44600 ng/mL | concentration at 8 h [16]: 37900 ng/mL | concentration at 12 h [17]: 42700 ng/mL | concentration at 24 h [18]: 103000 ng/mL

C[C@@H](c1ncncc1F)[C@](O)(Cn1cncn1)c1ccc(F)cc1F [VORICONAZOLE]
Cmax [19]: 5300 ng/mL | Tmax [20]: 1.8 h | AUC(0-t) [21]: 39500 ng·h/mL | Vd [22]: 110 L | half-life [23]: 6.9 h | concentration at 4 h [24]: 5300 ng/mL | concentration at 8 h [25]: 1700 ng/mL | concentration at 12 h [26]: 2200 ng/mL | concentration at 4 h [27]: 48300 ng/mL | concentration at 8 h [28]: 10100 ng/mL | concentration at 12 h [29]: 17200 ng/mL | concentration at 4 h [30]: 20600 ng/mL | concentration at 8 h [31]: 10300 ng/mL | concentration at 12 h [32]: 14400 ng/mL
